Measurements reported in PMC5601358 (Journal of Medicinal Chemistry, 2017).

Columns and labels:
[1] = target: T1, human adenosine A3 receptor (Homo sapiens, UniProt P0DMS8); experiment: Radioligand competition association assay with [3H]34; assay type: binding; details: for residence time: read-out: RT (residence time)
T1 sequence (P0DMS8 1-318): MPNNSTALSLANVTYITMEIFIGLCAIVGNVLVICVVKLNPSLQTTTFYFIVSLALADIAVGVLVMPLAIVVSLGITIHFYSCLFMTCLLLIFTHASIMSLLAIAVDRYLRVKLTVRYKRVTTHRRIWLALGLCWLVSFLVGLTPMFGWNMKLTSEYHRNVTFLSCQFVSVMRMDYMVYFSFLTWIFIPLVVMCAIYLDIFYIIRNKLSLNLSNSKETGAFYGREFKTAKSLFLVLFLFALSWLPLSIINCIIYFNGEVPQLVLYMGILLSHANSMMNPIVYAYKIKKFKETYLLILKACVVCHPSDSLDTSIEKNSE

[2] = target: T1, human adenosine A3 receptor; experiment: Radioligand displacement assay with [3H]34; assay type: binding; details: 25 °C, [3H]34, hA3R stably expressed on CHO cell membranes, n ≥ 3
[3] = target: T2, hA3R stably expressed on CHO cell membranes (Homo sapiens, UniProt P0DMS8); experiment: [35S]GTPγS binding assay, 2-Cl-IB-MECA-stimulated, Schild analysis; assay type: biochemical; details: for Mode of antagonism: 2-Cl-IB-MECA concentration-effect curves, antagonist at 30-, 100-, 300-fold Ki; for Schild slope: Coincubation with 2-Cl-IB-MECA 30 min, 25 °C
T2 sequence (P0DMS8 1-318): T1 sequence (P0DMS8 1-318)
How it was run: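 CHO membranes stably expressing human A3 receptor (15 μg) in 50 mM Tris-HCl, 5 mM MgCl2, 1 mM EDTA, 0.05% BSA, 1 mM DTT, pH 7.4, with 1 μM GDP and 5 μg saponin. Agonist 0.1 nM–10 μM plus ~0.3 nM [35S]GTPγS (final). DMSO ≤0.1%. Basal: untreated membranes; maximum: 10 μM agonist. GF/B filtration, scintillation counting. Curves normalized and combined, n ≥ 3.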

SMILES	koff [1]	kon [1]	residence time [1]	pKi ± SEM [2]	Mode of antagonism [3]	Schild slope [3]
COc1ccc(Cn2c(=O)n(CC3CC3)c(=O)c3c2nc2cc(OC)ccn23)cc1 [Compound 28, 3-(Cyclopropylmethyl)-8-methoxy-1-(4-methoxybenzyl)pyrido[2,1-f]purine-2,4(1H,3H)-dione]	7.8e-05 s⁻¹	480000 M⁻¹ s⁻¹	250 ± 72 min	–	–	–
CCc1ccc(Cn2c(=O)n(CC3CC3)c(=O)c3c2nc2cc(OC)ccn23)cc1 [Compound 26, 3-(Cyclopropylmethyl)-1-(4-ethylbenzyl)-8-methoxypyrido[2,1-f]purine-2,4(1H,3H)-dione]	–	–	–	9.2 ± 0.04	–	–
COc1ccn2c(c1)nc1c2c(=O)n(CC2CC2)c(=O)n1Cc1ccc(Cl)cc1 [Compound 30, 1-(4-Chlorobenzyl)-3-(cyclopropylmethyl)-8-methoxypyrido[2,1-f]purine-2,4(1H,3H)-dione]	0.00082 s⁻¹	3e+06 M⁻¹ s⁻¹	20 ± 0.5 min	–	–	–
COc1ccn2c(c1)nc1c2c(=O)n(CC2CC2)c(=O)n1Cc1cccc(Cl)c1 [Compound 29, 1-(3-Chlorobenzyl)-3-(cyclopropylmethyl)-8-methoxypyrido[2,1-f]purine-2,4(1H,3H)-dione]	0.00047 s⁻¹	820000 M⁻¹ s⁻¹	36 ± 5.5 min	–	–	–
COc1cccc(Cn2c(=O)n(CC3CC3)c(=O)c3c2nc2cc(OC)ccn23)c1 [Compound 27, 3-(Cyclopropylmethyl)-8-methoxy-1-(3-methoxybenzyl)pyrido[2,1-f]purine-2,4(1H,3H)-dione]	4.7e-05 s⁻¹	480000 M⁻¹ s⁻¹	376 ± 58 min	–	insurmountable antagonism	0.9 ± 0.2
COc1ccn2c(c1)nc1c2c(=O)[nH]c(=O)n1Cc1ccccc1 [Compound 5, 1-Benzyl-8-methoxy-1H,3H-pyrido[2,1-f]purine-2,4-dione]	0.014 s⁻¹	530000 M⁻¹ s⁻¹	2.2 ± 1.4 min	–	surmountable antagonism	1.0 ± 0.2
COc1ccn2c(c1)nc1c2c(=O)n(CC2CC2)c(=O)n1Cc1ccccc1 [Compound 2, 1-Benzyl-3-(cyclopropylmethyl)-8-methoxypyrido[2,1-f]purine-2,4(1H,3H)-dione]	6e-05 s⁻¹	2.8e+06 M⁻¹ s⁻¹	315 ± 105 min	–	–	–
COc1ccn2c(c1)nc1c2c(=O)n(CC2CC2)c(=O)n1Cc1ccc(Cl)c(Cl)c1 [Compound 31, 3-(Cyclopropylmethyl)-1-(3,4-dichlorobenzyl)-8-methoxypyrido[2,1-f]purine-2,4(1H,3H)-dione]	5.3e-05 s⁻¹	100000 M⁻¹ s⁻¹	391 ± 137 min	–	–	–

More lines, now with the values ahead:

koff [1]	kon [1]	residence time [1]	pKi ± SEM [2]	Mode of antagonism [3]	Schild slope [3]	SMILES
0.0002 s⁻¹	780000 M⁻¹ s⁻¹	148 ± 102 min	–	–	–	COc1ccn2c(c1)nc1c2c(=O)n(CC(C)C)c(=O)n1Cc1ccccc1 [Compound 17, 1-Benzyl-3-isobutyl-8-methoxypyrido[2,1-f]purine-2,4(1H,3H)-dione]
0.00011 s⁻¹	550000 M⁻¹ s⁻¹	250 ± 147 min	–	–	–	COc1ccn2c(c1)nc1c2c(=O)n(CC(C)(C)C)c(=O)n1Cc1ccccc1 [Compound 18, 1-Benzyl-8-methoxy-3-(3-neopentyl)-1H,3H-pyrido[2,1-f]purine-2,4-dione]
8.2e-05 s⁻¹	230000 M⁻¹ s⁻¹	213 ± 35 min	8.6 ± 0.1	–	–	CCCCCCn1c(=O)c2c(nc3cc(OC)ccn32)n(Cc2ccccc2)c1=O [Compound 10, 1-Benzyl-3-hexyl-8-methoxypyrido[2,1-f]purine-2,4(1H,3H)-dione]
0.00032 s⁻¹	850000 M⁻¹ s⁻¹	52 ± 0.3 min	–	–	–	CCCn1c(=O)c2c(nc3cc(OC)ccn32)n(Cc2ccccc2)c1=O [Compound 1, 1-Benzyl-8-methoxy-3-propyl-1H,3H-pyrido[2,1-f]purine-2,4-dione]
–	–	–	8.3 ± 0.1	–	–	C=CCn1c(=O)c2c(nc3cc(OC)ccn32)n(Cc2ccccc2)c1=O [Compound 12, 3-Allyl-1-benzyl-8-methoxypyrido[2,1-f]purine-2,4(1H,3H)-dione]
0.0006 s⁻¹	1.1e+06 M⁻¹ s⁻¹	28 ± 2.2 min	–	–	–	CCCCCn1c(=O)c2c(nc3cc(OC)ccn32)n(Cc2ccccc2)c1=O [Compound 9, 1-Benzyl-8-methoxy-3-pentyl-1H,3H-pyrido[2,1-f]purine-2,4-dione]
6.2e-05 s⁻¹	420000 M⁻¹ s⁻¹	278 ± 45 min	–	–	–	CCCCCCCn1c(=O)c2c(nc3cc(OC)ccn32)n(Cc2ccccc2)c1=O [Compound 11, 1-Benzyl-3-heptyl-8-methoxypyrido[2,1-f]purine-2,4(1H,3H)-dione]
0.00063 s⁻¹	430000 M⁻¹ s⁻¹	27 ± 2.6 min	7.7 ± 0.2	–	–	COCCn1c(=O)c2c(nc3cc(OC)ccn32)n(Cc2ccccc2)c1=O [Compound 15, 1-Benzyl-8-methoxy-3-(2-methoxyethyl)-1H,3H-pyrido[2,1-f]purine-2,4-dione]
